We go through 35 sequences from the EternaBench riboswitch data.

In series [1] the test system is MS2 coat protein. Put plainly: apparent Kd, MS2 coat protein; higher = weaker binding; RNA-MaP array; tryptophan 2.4 mM where present. Summed up:
(§1)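 Each design was made on Illumina sequencing-chip clusters by stalled E. coli RNA polymerase and titrated with SNAP-549-labelled MS2 coat protein from 0.7 or 1.5 nM, doubling to 3 µM, in the absence and then the presence of constant ligand. The buffer was 100 mM Tris-HCl pH 7.5, 80 mM KCl, 4 mM MgCl2, BSA, DTT, yeast tRNA and Tween-20. The apparent Kd is the median of filtered per-cluster fits of binding curves, with green signal normalised to red-channel RNA signal and control-cluster median Fmax.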

In series [2] the test system is MS2 coat protein. Description: apparent Kd, MS2 coat protein; higher = weaker binding; RNA-MaP array; theophylline 2 mM where present. Summed up: as §1
Setting [3] is: designed as: ON switch for tryptophan, no ligand.
[4] abbreviates: ligand present: tryptophan, designed as: ON switch for tryptophan.
[5] abbreviates: designed as: OFF switch for tryptophan, no ligand.
Setting [6] is: ligand present: tryptophan, designed as: OFF switch for tryptophan.
Setting [7] is: designed as: OFF switch for theophylline, no ligand.
Setting [8] is: ligand present: theophylline, designed as: OFF switch for theophylline.
[9] abbreviates: designed as: ON switch for theophylline, no ligand.
The mark [10] stands for this setting: ligand present: theophylline, designed as: ON switch for theophylline.

With “UAAGUUAGGGCGGCCGCCACUCGAACAUGAGGAUCACCCAUGUAAAUUAAUUAAAGGACAUGAAUGAGGACCGGGCCAAGUUAGA”, the entries for the “apparent Kd” value in series [1] (setting [3]) and in series [1] (setting [4]) were 15.7 nM and 13.4 nM, respectively.

On to “GUUUUAUACUCGGCCGCCACUGAGAGAGUCAUGUAAACAUGAGGAUCACCCAUGUAAUAUAUAUACAGGACCGGGAGUAGGGUAA”, for which the “apparent Kd” value in series [1] (setting [5]) amounted to 12.9 nM; in series [1] (setting [6]), 15.4 nM. In the same order, the values of “CGUAGUAUCAGACAUGAGGAUCACCCAUGUCGAGGACCGGUACGGCCGCCACUCGGCAGUUUGCGUCCUCAGGUACUCCAGGUAA” are 15.9 nM and 18.8 nM. For “AUAAUAAUGUCGGCCGCCACUAUAAACAUGAGGAACAUGAGGAUCACCCAUGUAUGAGGAUCACCUAGGACCGGGACUAAUAUUA” the same measures were 47.6 nM and 43.3 nM. In the same order, the values of “AAUUAUCAGUCGGCCGCCACUGACACAUGAGGAUCACCCAUGUAACAUGGGUAAAAUUAACUGAACAGGACCGGGACAAAGGCUA” are 378 nM and 499 nM. Regarding “UCGUUUUAGUCGGCCGCCACUGGUCUCAUGUUCAACAUGAGGAUCACCCAUGUAUCUUAUUUUAACAGGACCGGGACGUAAUAGA”, the “apparent Kd” value in series [1] (setting [5]) worked out at 50.8 nM; in series [1] (setting [6]) it was 19.8 nM. In the case of “GAGAGAGGAGUGCGGCGUGUUCCGCUCCGUCGAGGACCGGUACGGCCGCCACUCGACAUGAGGAUCACCCAUGUCCUCUCUCGCG”, the “apparent Kd” value in series [1] (setting [5]) stood at 31.3 nM; in series [1] (setting [6]) it was 13.8 nM.

For “UUCUACGGCGAUCUGGGUUUACCAGAUCGACGAGGACCGGUACGGCCGCCACUCGUGUUUCUUUAACAUGAGGAUCACCCAUGUA”, the “apparent Kd” value in series [1] (setting [3]) worked out at 48 nM; in series [1] (setting [4]), 22.4 nM.

In the case of “AUAAAUAAUAAAUAAGAUAAAAUGGGUGAACGAGGACCGGUACGGCCGCCACUCGGACAUGAGGAUCACCCAUGUCCAUGUGAAA”, the “apparent Kd” value amounted to 20.2 nM in series [1] (setting [5]) and 27.6 nM in series [1] (setting [6]). In the case of “AGACUGUAAAGUCUACCGGUCAACAAUAAUCGAGGACCGGUACGGCCGCCACUCGAUGUGAUAUACACAUGAGGAUCACCCAUGU”, the “apparent Kd” value was 16.2 nM in series [1] (setting [3]) and 15.5 nM in series [1] (setting [4]).

Consider “GGCCAUGGAAACAUGGCGGCGGCAUAAGCGCGAGGACCGGUACGGCCGCCACUCGGGCGACAUGAGGAUCACCCAUGUUCCUCAU”, for which the “apparent Kd” value in series [1] (setting [5]) amounted to 317 nM; in series [1] (setting [6]) it was 541 nM. Regarding “GGGUGGUAGGCGGCCGCCACUGAUUUUCAUUCCUAGAUGACAUGAGGAUCACCCAUGUUUAUGGGCAGGACCGGGCCUGCUGUGG”, the “apparent Kd” value in series [1] (setting [3]) came out at 62.7 nM; in series [1] (setting [4]) it was 55.7 nM. For “UUUAUUAUUGACUCGUUUUGGUAUUAAGAACGAGGACCGGUACGGCCGCCACUCGUGAUAUACAUGAGGAUCACCCAUGUUAGCA” the same measures were 15.1 nM and 15.5 nM. “CCUCAUGAACAUGAGGAUCACCCAUGUACACGAGGACCGGUACGGCCGCCACUCGAAUAACCUAAAUAUAAAUAAUAAUAAUAGG”: the “apparent Kd” value in series [1] (setting [5]) came to 15.8 nM; in series [1] (setting [6]), 43 nM.

Regarding “CACGAAAGAUCGGCCGCCACUCAUGUUUCUUACAUGAGGAUCACCCAUGUAUUUUCUUUCUUUUAGAGGACCGGGAUCGAGCGUG”, the “apparent Kd” value was determined as 40.8 nM in series [1] (setting [3]) and 18.4 nM in series [1] (setting [4]). With “GGCUAGGUCUCGGCCGCCACUGCUACAUGAGGAUCACCCAUGUACCUGGGCGGUCGCUCCCUCGGCAGGACCGGGAGACAUUCGU”, the results for the “apparent Kd” value in series [1] (setting [5]) and in series [1] (setting [6]) were 9.97 nM and 23 nM, respectively. Regarding “GAGGAAACUCACAUGAGGAUCACCCAUGUACGAGGACCGGUACGGCCGCCACUCGAAACCAUGGGCGGUAGUACGUGGAAGCUUG”, the “apparent Kd” value in series [1] (setting [5]) came out at 21.8 nM; in series [1] (setting [6]), 95.9 nM. “AGUUUAGACACGGCCGCCACUCGUGACAGAUUUCGCAGUGGUCUACAUGAGGAUCACCCAUGUCUGAGGACCGGGUGUUGAGUUU”: the “apparent Kd” value in series [1] (setting [5]) came to 144 nM; in series [1] (setting [6]), 433 nM. As to “AUCUUUGACGAUCUGGGAAAACCAGAUCGGCGAGGACCGGUACGGCCGCCACUCGUGUAUAAUAUACAUGAGGAUCACCCAUGUA”, the “apparent Kd” value in series [1] (setting [3]) amounted to 40.4 nM; in series [1] (setting [4]), 29.6 nM. For the sequence “GCUGCAGCUACGGCCGCCACUGUUACGUGAGACAUGAGGAUCACCCAUGUUGAUGUUUUACAGAAUAGGACCGGGUAGUUGUAGU”, the figures for the “apparent Kd” value in series [1] (setting [5]) and in series [1] (setting [6]) were 9.07 nM and 10.2 nM, respectively. Take “AAUAAUAGGUGAUCUUGAGUCGUACCGUAACGAGGACCGGUACGGCCGCCACUCGAACAUGAGGAUCACCCAUGUAUGUAUGAUA”: the “apparent Kd” value was 90 nM in series [1] (setting [3]) and 117 nM in series [1] (setting [4]). For “UAAUAAGUACCGGUCCUCAGAUCCUCAUGUCGAGGACCGGUACGGCCGCCACUCGAAACAUGAGGAUCACCCAUGUAAUAAUAAU”, the “apparent Kd” value in series [1] (setting [5]) amounted to 39.5 nM; in series [1] (setting [6]), 31.5 nM. For “GAUGAUAUUGCAGAUACCAGACACAUGAGGAUCACCCAUGUCGUUGGGUAGCUGGGUCGUGUCCCUUGGCAGCUGCGAUAUCAUC”, the results for the “apparent Kd” value in series [2] (setting [7]) and in series [2] (setting [8]) were 23.3 nM and 138 nM, respectively. For “AUAUGAUCAUGUGAUACCAGAAAUGGUAGUCUUCACUGGAUUACAUGAGGAUCACCCAUGUUCCCUUGGCAGCAUAUGAUCAUAU” the same measures were 43.6 nM and 259 nM. For the sequence “AAAAUAAAUAAAACACGUAACAUGAAGGAUACCAGCCAGAAAACUGGCCCUUGGCAGCCUCUACAUGAGGAUCACCCAUGUCGUG”, the “apparent Kd” value is 305 nM in series [2] (setting [9]) and 28 nM in series [2] (setting [10]).

For the sequence “CCACACAUGAGGAUCACCCAUGUAAUUGAUACCAGAUUUAAAUGAGUCCCUUGGCAGCAGUGAGCUAGAGUUGUCGUAUAUAUGG”, the figures for the “apparent Kd” value in series [2] (setting [9]) and in series [2] (setting [10]) were 17 nM and 18.9 nM, respectively.

Regarding “CUUGGUAGAUCCUAGCUGCCAAGAGGUGAUACCAGCAUCGAAAGAUGCCCUUGGCAGCACCAACAUGAGGAUCACCCAUGUAAUA”, the “apparent Kd” value in series [2] (setting [9]) came out at 70.7 nM; in series [2] (setting [10]), 339 nM. In the same order, the values of “CGAAUACCAAUUGAUACCAGCAUGUUAACAUGAGGAUCACCCAUGUUAAGGAUAACAUAAUGCCCUUGGCAGCAACGUAAAUUCG” are 22.9 nM and 13.5 nM. For “AUAAGUAUGUUUUCGUGUUUUAUUACAGAUACCAGACUAUACGUUGUCCCUUGGCAGCUGGAUUACAUGAGGAUCACCCAUGUUG”, the entries for the “apparent Kd” value in series [2] (setting [7]) and in series [2] (setting [8]) were 23.1 nM and 53 nM, respectively. For “AUAAGUAAUGUCUCGUGUAUUAUUACAGAUACCAGACUAUCCUAUGUCCCUUGGCAGCUGGAUUACAUGAGGAUCACCCAUGUUG” the same measures were 23.2 nM and 27.5 nM.

Regarding “AUUUAUAGUUGUGAUACCAGACUUACAUGAGGAUCACCCAUGUUACUUAAAUGUUUUGAUGUCCCUUGGCAGCACUGUUUUUUUA”, the “apparent Kd” value in series [2] (setting [7]) worked out at 16.6 nM. Turning to “ACCUACACGGAGACGUGUAGGAGUAAUGAUACCAGCAUGGAGACAUGCCCUUGGCAGCGUUACAUGAGGAUCACCCAUGUACGUU”, the “apparent Kd” value in series [2] (setting [7]) was found to be 10.2 nM; in series [2] (setting [8]), 14.1 nM.

In the case of “GCAAUACAUGAGGAUCACCCAUGUGCAGAUACCAGAGGUGCGUGCCUCCCUUGGCAGCUGCGACGCUCUGGAAGCUUGUGUGUCU”, the results for the “apparent Kd” value in series [2] (setting [7]) and in series [2] (setting [8]) were 19.4 nM and 25.2 nM, respectively. In the case of “UCGUGUGUUUCGGAUACCAGUGUGGUCGAUACAUGAGGAUCACCCAUGUGAGAGGAGGUACACCCUUGGCAGCUGGCUGUUGCGG”, the “apparent Kd” value in series [2] (setting [9]) stood at 72 nM; in series [2] (setting [10]), 86.4 nM. Regarding “ACCAGCACACAUGAUACCAGCGACAUGAGGAUCACCCAUGUACGGCGUGUAUCGAAAGGUUGCCCUUGGCAGCAUGAUAGUGCUA”, the “apparent Kd” value in series [2] (setting [7]) is 12.8 nM; in series [2] (setting [8]), 129 nM.
